The source of these data is ChEMBL document CHEMBL1134682, “A novel series of 2,6,7-substituted 2,3-dihydro-1,4-benzodioxin and 2,6,7-substituted 1,4-benzodioxin derivatives as lipid peroxidation inhibitors. Structure-activity relationships for high inhibition of human low-density lipoprotein peroxidation” (J Med Chem, 2001).

Structures are written as SMILES. The source made the active and inactive calls. The calls are words filed in the database; no cut-off is given here.

One test is filed under the species Rattus norvegicus. Kind of test: Inhibitory concentration against KCl induced rat thoracic aorta contraction. The test is classed as functional. The method, boiled down:
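Isolated rat aorta was contracted with hyperpotassic KCl (60 mM). Inhibition of contraction was measured over eight increasing concentrations (10⁻⁸ to 3 × 10⁻⁵ M), each in duplicate, on two preparations. IC50 came from the concentration–response curve by linear regression.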

Test [1] is filed under the species Homo sapiens. Kind of test: Tested for the activity ratio versus probucol. It is filed as functional. An outline of the steps:
(§1)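 Human LDL was isolated by ultracentrifugation (1.019 < d < 1.063) from pooled EDTA (0.04%) plasma of healthy normolipidemic donors. Oxidation was driven by Cu²⁺ for 3 h at 37 °C, with compounds in DMSO added just before. TBARS was read by the Yagi method as MDA equivalents. Ten concentrations from 10⁻⁷ to 10⁻³ M were run in duplicate, with IC50 by linear regression. A ratio versus probucol corrected for LDL batch.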

The species entered for test [2] is Homo sapiens. Kind of test: Concentration inhibiting 50% of the copper induced lipid peroxidation determined using the thiobarbituric acid reactive substance and expressed as an MDA equivalent. The test is classed as functional. An outline of the steps: as §1
For test [3], the system named is Mus musculus. Kind of test: Compound was tested for the time before the first gasps after ip administration of 2.5 mg/kg in hypoxia test. The test is classed as functional. The note with it: route intraperitoneal. The method, boiled down:
(§2)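 Male Swiss CD1 mice (25–30 g) were housed 1 week at 20–22 °C, 55% humidity, 12/12 light cycle. Compound was given ip 30 min before placing each mouse in a small box flushed with 96% N₂/4% O₂ at 12 L/min. Read-out was the time until the first gasps. Vincamine was the reference.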

The subject of test [4] is Mus musculus. Kind of test: Compound was tested for the time before the first gasps after ip administration of 20 mg/kg in hypoxia test. It is filed as functional. The note with it: route intraperitoneal. An outline of the steps: as §2
For test [5], the system named is Mus musculus. Kind of test: Compound was tested for change in the total cholesterol after (po) administration of 300 mg/kg in mice. It is filed as functional. The method, boiled down: (§3)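 Groups of six mice were made hypercholesterolaemic by a high-cholesterol, cholic-acid diet for 7 days. Compound was dosed po, half on day 6 and half on day 7, then mice were fasted overnight without food or water. Serum total cholesterol and heparin-precipitated LDL-VLDL were compared with hypercholesterolaemic controls.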

Test [6] relates to Mus musculus. Kind of test: Compound was tested for the time before the first gasps after ip administration of 1 mg/kg in hypoxia test. It is filed as functional. The note with it: route intraperitoneal. An outline of the steps:
as §2

The test system of test [7] is Mus musculus. Kind of test: Compound was tested for the time before the first gasps after ip administration of 2.5 mg/kg in hypoxia test; inactive. It is filed as functional, organism-based. On the set-up: dose 2.5 mg/kg. An outline of the steps:
as §2

Test [8] has as its system Mus musculus. Kind of test: Compound was tested for change in the LDL-VLDL fraction after (po) administration of 300 mg/kg in mice. It is filed as functional. An outline of the steps:
as §3

Test [9] relates to Mus musculus. Kind of test: Compound was tested for change in the total cholesterol after (po) administration of 100 mg/kg in mice. The test is classed as functional. The method, boiled down:
as §3

In test [10] the test system is Mus musculus. Kind of test: Compound was tested for change in the LDL-VLDL fraction after (po) administration of 100 mg/kg in mice. The test is classed as functional. The method, boiled down: as §3
Test [11] is filed under the species Homo sapiens. Kind of test: Concentration inhibiting 50% of the copper induced lipid peroxidation determined using th e thiobarbituric acid reactive substance and expressed as an MDA equivalent; Peroxidant. The test is classed as functional. An outline of the steps:
as §1

Test [12] is filed under the species Homo sapiens. Kind of test: Concentration inhibiting 50% of the copper induced lipid peroxidation determined using th e thiobarbituric acid reactive substance and expressed as an MDA equivalent. The test is classed as functional. The method, boiled down: as §1
Test [13] is filed under the species Homo sapiens. Kind of test: Compound was tested for the activity ratio versus probucol. The test is classed as functional. An outline of the steps:
as §1

One may read the IC50 as the concentration that inhibits the measured activity by half.

Turning to `O=C(C1COc2cc(O)ccc2O1)N1CCN(C(c2ccc(F)cc2)c2ccc(F)cc2)CC1` (configuration not stated), the IC50 in the test filed under Rattus norvegicus and in the test filed under Homo sapiens [2] was 3000 nM throughout. Further, the Ratio in the test filed under Homo sapiens [1] is recorded as 1.7.

As for `COc1ccc(CN2CCN(C(=O)C3COc4ccc(O)cc4O3)CC2)c(OC)c1OC` (configuration not stated), the Ratio in the test listed under Homo sapiens [1] was found to be 3. In the test filed under Homo sapiens [2], the half-maximal inhibitory concentration (IC50) came to 1700 nM.

`Fc1ccc(C(c2ccc(F)cc2)N2CCN(C/C=C/c3ccccc3)CC2)cc1` [FLUNARIZINE] came in with a half-inhibitory concentration (IC50) in the test filed under Rattus norvegicus of 270 nM.

As to `Oc1ccc2c(c1)OC=C(C(=S)N1CCN(C(c3ccc(F)cc3)c3ccc(F)cc3)CC1)O2`, the Ratio in the test filed under Homo sapiens [1] amounted to 0.5. The IC50 in the test listed under Homo sapiens [2] is 9000 nM.

Turning to `CC(C)(C)c1cc2c(cc1O)OC=C(C(=O)N1CCN(C(c3ccc(F)cc3)c3ccc(F)cc3)CC1)O2`, the figures for the IC50 in the test listed under Rattus norvegicus and in the test filed under Homo sapiens [2] were 3100 nM and 1000 nM, respectively. Moreover, the Ratio in the test filed under Homo sapiens [1] is 5.

As to `Nc1ccc2c(c1)OC=C(C(=O)N1CCN(C(c3ccc(F)cc3)c3ccc(F)cc3)CC1)O2`, the Ratio in the test filed under Homo sapiens [1] is reported as 0.1. Besides, in the test filed under Homo sapiens [2], the IC50 worked out at 35000 nM.

As to `COc1ccc2c(c1)OC=C(C(=O)N1CCN(C(c3ccc(F)cc3)c3ccc(F)cc3)CC1)O2`, the Ratio in the test filed under Homo sapiens [1] was less than 0.005. The 50% inhibitory concentration (IC50) in the test listed under Homo sapiens [2] was greater than 100000 nM.

On to `Oc1ccc2c(c1)OC=C(CN1CCC(=C(c3ccc(F)cc3)c3ccc(F)cc3)CC1)O2`, for which, in the test listed under Homo sapiens [1], the Ratio is given as greater than 45. Moreover, in the test listed under Homo sapiens [2], the concentration for half-maximal inhibition (IC50) is less than 100 nM.

Regarding `O=C(C1=COc2ccc(O)cc2O1)N1CCN(C(c2ccc(F)cc2)c2ccc(F)cc2)CC1`, in the test filed under Homo sapiens [1], the Ratio is given as 2.9. For the same molecule, the IC50 in the test filed under Homo sapiens [2] was 700 nM.

Turning to `O=C(C1=COc2cc(O)ccc2O1)N1CCN(C(c2ccc(F)cc2)c2ccc(F)cc2)CC1`, the Time in the test on Mus musculus [3] came out at 108 s; in the test with Mus musculus [4], 67 s; with Mus musculus [6], 55 s. For the same molecule, the IC50 was 560 nM in the test filed under Rattus norvegicus and less than 100 nM in the test listed under Homo sapiens [2]. Moreover, the Ratio in the test listed under Homo sapiens [1] is listed as greater than 45. Further, the Change in the test with Mus musculus [5] is -7%.

For `O=C(C1=COc2cc(O)ccc2O1)N1CCC(=C(c2ccc(F)cc2)c2ccc(F)cc2)CC1`, the Ratio in the test listed under Homo sapiens [1] is 2. Further, the half-inhibitory concentration (IC50) in the test listed under Homo sapiens [2] was 500 nM.

For `CC[C@]12CCCN3CCc4c(n(c5ccccc45)[C@@](O)(C(=O)OC)C1)[C@@H]32` [VINCAMINE], in the test on Mus musculus [7], the IA result is “inactive”. Also, the Time with Mus musculus [4] is on record as 147 s.

Turning to `CCCCN(C(=O)C1=COc2cc(O)c(C(C)(C)C)cc2O1)c1ccccc1`, the Ratio in the test listed under Homo sapiens [1] came to 5. The 50% inhibitory concentration (IC50) in the test listed under Homo sapiens [2] came to 200 nM.

As to `O=C(C1=COc2ccccc2O1)N1CCN(C(c2ccc(F)cc2)c2ccc(F)cc2)CC1`, in the test filed under Rattus norvegicus, it took 1800 nM to reach half-maximal inhibition (IC50).

Take `COc1ccc(CN2CCN(C(=O)C3=COc4ccc(O)cc4O3)CC2)c(OC)c1OC`: in the test filed under Homo sapiens [1], the Ratio is 1.7. Further, the IC50 in the test listed under Homo sapiens [2] was 3000 nM.

Regarding `O=C(C1COc2ccc(O)cc2O1)N1CCN(C(c2ccc(F)cc2)c2ccc(F)cc2)CC1` (configuration not stated), the values for the 50% inhibitory concentration (IC50) in the test listed under Rattus norvegicus and in the test listed under Homo sapiens [2] were 2200 nM and 200 nM, respectively. Also, the Ratio in the test listed under Homo sapiens [1] is given as 10.

With `Oc1ccc2c(c1)OC=C(CN1CCN(C(c3ccc(F)cc3)c3ccc(F)cc3)CC1)O2`, the Change with Mus musculus [8] is recorded as -52%; in the test on Mus musculus [9], -33%; in the test on Mus musculus [5], -48%; in the test on Mus musculus [10] it was -35%. Moreover, the Time was 65 s in the test on Mus musculus [3], 60 s in the test with Mus musculus [4] and 78 s in the test on Mus musculus [6]. Moreover, the 50% inhibitory concentration (IC50) turned out to be 570 nM in the test listed under Rattus norvegicus and 1000 nM in the test listed under Homo sapiens [2]. Besides, in the test listed under Homo sapiens [1], the Ratio is 5.

Consider `CCCCN(C(=O)C1=COc2cc(O)ccc2O1)c1ccccc1`, for which the Ratio in the test filed under Homo sapiens [1] was 2. In the test listed under Homo sapiens [2], the concentration for half-maximal inhibition (IC50) was 1000 nM.

`O=C(Oc1ccc2c(c1)OC=C(C(=O)N1CCN(C(c3ccc(F)cc3)c3ccc(F)cc3)CC1)O2)c1cccnc1`: in the test listed under Homo sapiens [11], the IC50 result is recorded as “Peroxidant”.

For `O=C(Nc1ccccc1)C1=COc2ccc(O)cc2O1`, in the test filed under Homo sapiens [12], the IC50 came out at 500 nM. In addition, the Ratio in the test listed under Homo sapiens [13] came to 4.

For `CCCCN(C(=O)C1=COc2ccc(O)cc2O1)c1ccccc1`, the Ratio in the test listed under Homo sapiens [1] was 2. Also, the half-maximal inhibitory concentration (IC50) in the test filed under Homo sapiens [2] was found to be 400 nM.

Take `CC(C)(Oc1ccc(CCNC(=O)c2ccc(Cl)cc2)cc1)C(=O)O` [BEZAFIBRATE]: the values for the Change with Mus musculus [9] and in the test with Mus musculus [10] were -25% and -20%, respectively.
